# Screening data as filed in PubChem.
# A selection: hits, their analogues and other compounds. The true share with any hit is near 3.5%.
# RGS4 block – inhibitors of human RGS4; actives 0.45% (n = 310,000); P49798; AID 463165; B-score at 10 µM; HEK293 M3R/RGS4 inducible, Fluo-4 calcium flux; hits give high values; triggered by carbachol at its EC20;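 active = B-score, a plate-corrected calcium signal, over three deviations above library mean, with baseline fluorescence within five deviations of library mean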;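 also: RGS4 expression induced by doxycycline in cells with stable M3 receptor; B-score is computed from the integrated fluorescence ratio over baseline after carbachol; higher B-score means a larger calcium signal and so more RGS4 inhibition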
# Target sequence (P49798 whole entry, looked up): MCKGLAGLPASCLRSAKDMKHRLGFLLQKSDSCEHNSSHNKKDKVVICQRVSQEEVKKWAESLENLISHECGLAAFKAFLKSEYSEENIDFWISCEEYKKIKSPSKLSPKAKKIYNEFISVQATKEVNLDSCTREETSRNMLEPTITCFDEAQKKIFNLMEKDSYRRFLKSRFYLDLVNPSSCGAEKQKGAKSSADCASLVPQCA
# MrgX1 antag – blocks BAM8-22 activation of human MrgX1 receptor; Q96LB2; MRGX1-HEK293 calcium flux, Fluo-4, BAM8-22 antagonism; hits give low values; B-score at 10 µM; actives 1.3% (n = 310,000);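 active = calcium-response B-score plate-corrected more than 3 library SD below zero, starting fluorescence within 5 deviations, no agonist response on first addition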;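 also: peak minus trough fluorescence over baseline after final BAM8-22 challenge near maximal dose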
# Target sequence (Q96LB2 whole entry, looked up): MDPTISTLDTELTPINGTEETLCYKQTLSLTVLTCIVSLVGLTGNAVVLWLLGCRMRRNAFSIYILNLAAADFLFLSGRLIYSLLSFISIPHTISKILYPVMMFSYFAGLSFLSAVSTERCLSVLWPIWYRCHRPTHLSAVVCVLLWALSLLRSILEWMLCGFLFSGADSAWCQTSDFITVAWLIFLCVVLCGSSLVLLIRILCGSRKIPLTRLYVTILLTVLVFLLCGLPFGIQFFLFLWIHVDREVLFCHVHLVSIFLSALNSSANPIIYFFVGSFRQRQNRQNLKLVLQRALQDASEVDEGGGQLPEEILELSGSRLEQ
# MrgX1 PAM – human MrgX1 positive allosteric modulation, primary screen; AID 588675; B-score at 10 µM; actives 0.63% (n = 310,000); MrgX1-HEK293, Fluo-4 calcium flux, FDSS; hits give high values;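 active = plate-corrected calcium response at least 3 library SD above typical, normal starting fluorescence, not activating the receptor alone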;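 also: compound read alongside a low EC10 to EC30 dose of BAM8-22 agonist; peak minus trough fluorescence over baseline measured at the second addition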
# RGS4 act – potentiators or activators of RGS4; HEK293 M3R/inducible RGS4, carbachol calcium flux Fluo4; hits give low values; B-score at 10 µM; actives 0.92% (n = 310,000); AID 463111;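 active = B-score of the integrated calcium signal more than 4 SD below the library mean, with starting fluorescence not abnormally high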;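 also: negative B-score means reduced calcium response which marks RGS4 activation or potentiation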
#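 Also added: carbachol at ECmax as muscarinic agonist stimulus; Assay system: HEK293 cells with stable M3R and inducible RGS4; Timing: overnight RGS4 induction, 30 min dye load 37 °C, 20 min compound RT; Measured by: Fluo4-AM (2 µM) calcium-flux fluorescence, kinetic read.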
# MrgX1 agonist – agonists of human MrgX1 receptor; Q96LB2; MrgX1-HEK293 cells, Fluo-4 calcium fluorescence, agonist mode; hits give high values; B-score at 10 µM; actives 0.44% (n = 310,000);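 active = calcium response B-score plate-corrected fluorescence ratio at least 3 library SD, with starting fluorescence B-score inside 5 SD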
#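 Test system: HEK293 cells stably expressing human MrgX1 receptor; Input: fifteen thousand cells per well; Dosing: compound delivered in addition one of three; Schedule: overnight seeding, then 1 h dark dye loading; Technique: Fluo-4 NW calcium fluorescence; Measure: B-scored fluorescence response ratio; Controls: positive and negative controls per plate.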
# MrgX1 antag conf – confirmation of human MrgX1 receptor antagonists; shares compounds with MrgX1 antag; MrgX1-HEK293, BAM8-22 calcium flux, Fluo-4; hits give low values; remaining BAM8-22 calcium response % of control (hits give low values), % at 10 µM; actives 19% (n = 2,300);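 active = remaining agonist calcium response no higher than 100% minus 3 SD of agonist-only control wells, with starting fluorescence near control levels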;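 also: agonist BAM8-22 given at a near maximal EC90 to ECmax level; peak minus minimum fluorescence divided by baseline after agonist addition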
# HEK293 Ca flux – activity in parental HEK293 cells lacking MrgX1. actives 2% (n = 4,000). shares compounds with MrgX1 antag. fluorescence ratio F(max-min)/F0 at 10 µM. Fluo-4 calcium fluorescence, FDSS;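 active = duplicate-averaged calcium fluorescence ratio at least three times the standard deviation of buffer wells, a nonspecific response in parental cells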
# HEK293 Ca counter – activity in parental HEK293 cells without MrgX1; shares compounds with MrgX1 antag; parental HEK293 calcium flux, Fluo-4 fluorescence ratio; hits give high values; fluorescence ratio F(max-min)/F0 at 10 µM; actives 0.4% (n = 4,000); AID 624114;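 active = calcium fluorescence ratio, averaged over duplicates, at least 3 SD of the buffer-well ratio, meaning a nonspecific response in receptor-free cells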;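 also: untransfected parental HEK293 lacking MrgX1 used as counterscreen for MrgX1 allosteric activators; fluorescence change taken during the second addition on a kinetic imager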
# HEK293 Ca cntr2 – activity in parental HEK293 cells lacking MrgX1 receptor | shares compounds with MrgX1 antag | Fluo-4 calcium fluorescence (FDSS); hits give high values | fluorescence ratio F(max-min)/F0 at 10 µM | actives 8.7% (n = 4,000) | AID 624115;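 active = calcium fluorescence ratio at least three times the spread of buffer wells, meaning a non-specific response in parental cells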
# * marks the source's active call; other numbers are inactive results; i = inactive; · = no result given.
SMILES,RGS4 block,MrgX1 antag,MrgX1 PAM,RGS4 act,MrgX1 agonist,MrgX1 antag conf,HEK293 Ca flux,HEK293 Ca counter,HEK293 Ca cntr2
COc1ccccc1N1CCN(C(=O)c2ccc3[nH]c4c(c3c2)CC(C)CC4)CC1 (stereo not given),i,i,i,i,i,·,·,·,·
COC(=O)c1c(C)oc(C)c(C(=O)OC)c1=O,i,-7*,i,i,i,i,i,i,i
COc1ccc(C2SCC(=O)N2CC23CC4CC(CC(C4)C2)C3)cc1 (stereo not given),i,-5.2*,i,i,i,i,i,i,i
COc1ccc(NC2c3ccccc3C(=O)N2Cc2ccco2)cc1OC (stereo not given),i,-5.4*,i,i,i,i,i,i,i
CCOC(=O)c1cc(C)n(-c2ccc(OC)c(OC)c2)c1C,i,i,i,i,i,·,·,·,·
O=C(Cc1cccs1)Nc1cccc(-c2nnc(-c3ccco3)o2)c1,i,-7.4*,i,i,i,i,i,i,i
Cc1ccc(NC(=O)Nc2cccnc2)cc1Cl,i,-4.7*,i,i,i,80%*,i,i,i
Cc1nn(CC2CC2)c(=O)n1-c1ccccc1,i,i,i,i,i,·,·,·,·
CC(C)CC(=O)Nc1ccccc1N1CCOCC1,i,-4.6*,i,i,i,i,i,48*,i
O=C(Cc1ccc(Cl)cc1)Nc1ccc(N2CCCC2)cc1,·,-5.3*,i,·,i,i,i,i,i
CCOC(=O)c1cc(-c2cccnc2)nn1-c1ccccc1,i,i,i,i,i,·,·,·,·
Cc1ccccc1CNS(=O)(=O)c1ccc2c(c1)OCCO2,i,-4.7*,i,i,i,i,i,i,i
O=C(CCSc1ccccc1)NC(=O)COC(=O)c1ccc(OC(F)F)cc1,i,i,i,i,i,·,·,·,·
CCCCN(C(=O)c1cccc(S(=O)(=O)N2CCN(C)CC2)c1)c1c(N)n(CCC)c(=O)[nH]c1=O,i,-15*,i,i,i,i,i,i,i
S=C(Nc1ccc(Cl)cc1)NC1CC2CCC(C1)N2Cc1ccccc1 (stereo not given),i,i,i,i,i,·,·,·,·
CCOC(=O)N1CCN(C2CC(=O)N(c3ccc(F)cc3)C2=O)CC1 (stereo not given),i,-5.9*,i,i,i,i,i,i,i
COc1ccccc1CNC(=O)C1CCC(CNS(=O)(=O)c2ccc(F)cc2)CC1 (stereo not given),i,i,i,i,i,·,·,·,·
Cn1c(=O)c2c(nc(CN3CCOCC3)n2CCc2ccccc2)n(C)c1=O,i,-4.9*,i,i,i,i,i,i,i
O=C(Nc1ccccc1)c1cc2n(n1)C(C(F)(F)F)CC(C1CC1)N2 (stereo not given),i,i,i,i,i,·,·,·,·
CC(C(=O)C12CC3CC(CC(C3)C1)C2)N1CCOCC1 (stereo not given),i,i,i,i,i,·,·,·,·
CCn1c(SCC(=O)Nc2ccc3c(c2)OCCO3)nnc1-c1ccco1,i,i,i,i,i,·,·,·,·
Cc1[nH]c2ccccc2c(=O)c1CN1CCCCC1,i,-6.8*,i,i,i,i,i,i,i
CN1C(C)(C)CCCC1(C)C,·,-7*,i,·,i,77%*,i,i,i
COc1ccc(-n2nnnc2S(=O)(=O)Cc2ccc(C(=O)O)cc2)cc1,i,-8.2*,i,i,i,i,i,i,i
C=CCc1c(NCCO)nc(C)[nH]c1=O,i,i,i,i,i,·,·,·,·
SMILES,RGS4 block,MrgX1 antag,MrgX1 PAM,RGS4 act,MrgX1 agonist,MrgX1 antag conf,HEK293 Ca flux,HEK293 Ca counter,HEK293 Ca cntr2
Cc1nn(Cc2ccc(F)cc2)c2sc(C(=O)Nc3nccs3)cc12,i,-4.7*,i,i,i,i,i,i,i
O=C(Nc1ccc(Cl)cc1C(=O)NCC1CCCO1)c1ccc(Cl)cc1Cl (stereo not given),i,i,i,i,i,·,·,·,·
Cc1nc2ccccc2c(=O)n1N(c1ccccc1)c1ccccc1,i,i,i,i,i,·,·,·,·
CCN(C(=O)COc1ncnc2scc(-c3ccc(F)cc3)c12)C1CCS(=O)(=O)C1 (stereo not given),i,i,i,i,i,·,·,·,·
CC(C)C(=O)Nc1cc(C(F)(F)F)ccc1N1CCOCC1,i,-5*,i,i,i,76%*,i,i,i
O=S(=O)(CCSc1nc2ccccc2o1)c1nc2ccccc2s1,i,i,i,i,i,·,·,·,·
C=C1CCN([C@H](C(=O)NCc2ccco2)C(C)C)S(=O)(=O)c2ccccc21,i,i,i,i,i,·,·,·,·
CC(C)c1cc2c(c(O)c1O)[C@@]13CCCC(C)(C)C1CC2OC3=O (stereo not given in full),i,-4.5*,i,i,i,76%*,i,i,i
CCOc1ccc(-n2nc3c(SCCN4CCCC4)nnc(C)c3c2C)cc1,i,-4.7*,i,i,i,i,i,i,i
CCC(=O)Nc1ccccc1C(=O)OCC(=O)c1ccc2ccccc2c1,i,-6.3*,i,i,i,i,i,i,i
CC1CN(C(=O)c2cccc(Oc3ccccc3)c2)CC(C)O1 (stereo not given),i,-4.7*,i,i,i,i,i,i,i
Cc1cc(OCCCCn2ccnc2)cc(C)c1Cl,i,i,i,i,i,·,·,·,·
Cc1ccc(C(=O)OCC(=O)c2c[nH]c3ccccc23)cc1,i,i,i,i,i,·,·,·,·
O=C(CSc1nc2ccccc2c(=O)n1-c1ccccc1)c1c[nH]c2ccccc12,i,-6*,i,i,i,i,i,i,i
COc1ccc(C2/C(=C(\O)c3ccc4c(c3)CC(C)O4)C(=O)C(=O)N2Cc2cccnc2)c(OC)c1 (stereo not given),i,i,i,i,i,·,·,·,·
O=C(NC(=S)Nc1ccc2nc[nH]c2c1)c1ccccc1,i,i,i,i,i,·,·,·,·
